In ChEMBL document CHEMBL3763053, “Synthesis of diacylated γ-glutamyl-cysteamine prodrugs, and in vitro evaluation of their cytotoxicity and intracellular delivery of cysteamine” (Eur J Med Chem, 2016):

Tests used:
HaCaT = assay: Cytotoxicity against human HaCaT cells assessed as reduction in cell viability after 48 hrs by MTT assay; assay type: cell-based
How it was run: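 HaCaT keratinocytes were exposed for 48 h at 37 °C under 5% CO2 to test agents dissolved in medium. Nine twofold serial dilutions ran from 500 down to 1.95. Cells were then rinsed with PBS (pH 7.4) and given MTT at 0.5 mg/mL in PBS for 10 min in the dark, then read at 595 nm. Survival is a percentage of control wells, averaged over 12 replicates. EC50 came from non-linear regression of dose-response curves.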

[1] = Lipophilicity, log D of compound at pH 7.4; details: buffer
physchem = details: octanol/water, pH 2
[2] = Prodrug activation in human PT37 cells assessed as intracellular cysteamine-CMQT formation at 20 uM incubated for 2 to 24 hrs by HPLC analysis; assay type: cell-based; details: pt37, 20 µM
How it was run: (§1)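 PT37 normal human proximal tubule cells were grown in DMEM/F12 with 2 mM L-glutamine, penicillin-streptomycin and 10% heat-inactivated FCS at 37 °C under 5% CO2. Confluent monolayers got […] test agent in medium at 37 °C for 0, 2, 6, 16 or 24 h. Cells were trypsin-harvested, lysed and centrifuged. Pellet protein was measured by Bradford against BSA standards. Supernatant thiols were reduced with NaBH4, derivatised with CMQT and analysed by HPLC with UV and fluorescence detection. Results are nmol/mg protein, n=3.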

[3] = Dissociation constant, pKa of compound at pH 2 to 12 at 1 to 2 mg by potentiometric titration method; assay type: physicochemical
How it was run: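 Accurately weighed sample loaded into an automated Sirius T3 for pH-metric analysis, using automated acid-base titration. The pKa was computed from the titration data. The value is the mean of 3 titrations.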

Serum = assay: Prodrug activation in fetal bovine serum containing medium assessed as cysteamine formation after 24 hrs by LC-MS analysis; set-up: species or system Bos taurus; details: cattle
How it was run: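 Prodrug was incubated in medium containing fetal bovine serum for up to 24 h. Hydrolysis and cysteamine release were monitored by LC-MS.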

[4] = Drug metabolism in water assessed as oxidation of cysteamine by measuring cysteamine-CMQT level at pH 4.66 at 0.01 M after 3 hrs by HPLC-UV method; assay type: physicochemical; details: buffer, pH 4.66, 3 h
[5] = Prodrug activation in human PT37 cells assessed as intracellular cysteamine-CMQT formation per mg protein at 20 uM after 24 hrs by HPLC analysis; assay type: cell-based; details: pt37, 24 h; how it was run: as §1
[6] = Prodrug activation in human PT37 cells assessed as intracellular cysteamine-CMQT formation at 20 uM after 2 hrs by HPLC analysis; assay type: cell-based; details: pt37, 2 h; how it was run: as §1
[7] = Drug metabolism in water assessed as oxidation of cysteamine by measuring cysteamine-CMQT level at pH 4.66 at 0.01 M after 1 hr by HPLC-UV method; assay type: physicochemical; details: buffer, pH 4.66, 1 h
[8] = Prodrug activation in human PT37 cells assessed as intracellular cysteamine-CMQT formation per mg protein at 20 uM after 6 hrs by HPLC analysis; assay type: cell-based; details: pt37, 6 h; how it was run: as §1

SMILES | logD [1] | logP (physchem) | Drug metabolism [2] | pKa [3] | EC50 (HaCaT; Homo sapiens, HaCaT, 48 h) [µM] | other results
N[C@@H](CCC(=O)NCCS)C(=O)O | – | – | – | – | – | Drug metabolism (Serum): metabolite_notdetected
CCCOC(=O)[C@@H](N)CCC(=O)NCCSC(=O)c1ccccc1 | – | – | – | – | 75 | –
CCCOC(=O)[C@@H](N)CCC(=O)NCCSC(=O)C(C)(C)C | – | – | – | – | 152 | –
Cl.NCCS [CYSTEAMINE HYDROCHLORIDE] | – | – | – | 8.15 | – | EC50 (HaCaT; hacat): 309 µM; Drug metabolism [4]: metabolite_notdetected; Drug metabolism [5]: 0.22 nmol/mg; Drug metabolism [6]: metabolite_detected; Drug metabolism [7]: 50%; Drug metabolism [8]: 0.84 nmol/mg
CCCCOC(=O)[C@@H](N)CCC(=O)NCCSC(=O)c1ccccc1 | – | – | – | – | 97 | –
CCCCOC(=O)[C@@H](N)CCC(=O)NCCSC(=O)C(C)(C)C | – | – | – | – | 102 | –
Cl.Cl.NCCS | – | – | metabolite_notdetected | – | – | –
CCOC(=O)[C@@H](N)CCC(=O)NCCSC(=O)c1ccccc1.Cl | -0.37 | 1.09 | metabolite_detected | 8.85 | 331 | –

The next lines start with results.

logD [1] | logP (physchem) | Drug metabolism [2] | pKa [3] | SMILES | EC50 (HaCaT; Homo sapiens, HaCaT, 48 h) [µM] | other results
-0.88 | 0.43 | metabolite_detected | 8.69 | CCCCOC(=O)[C@@H](N)CCC(=O)NCCSC(C)=O.Cl | 563 | –
-1.21 | 0.21 | metabolite_detected | 8.8 | CCCOC(=O)[C@@H](N)CCC(=O)NCCSC(C)=O.Cl | 548 | –
-1.44 | 0.11 | metabolite_detected | 8.94 | CCOC(=O)[C@@H](N)CCC(=O)NCCSC(C)=O.Cl | 1730 | Drug metabolism (Serum): metabolite_notdetected
-0.29 | 1.22 | metabolite_detected | 8.9 | CCOC(=O)[C@@H](N)CCC(=O)NCCSC(=O)C(C)(C)C.Cl | 228 | –
